Experimental data published in PMC9350903 (ACS chemical neuroscience, 2021).
Several values for one entry are separate records, joined by “and”; a condition that tells them apart may be missing. Identical values can stand only once. Each block holds one compound with its values, some of them ahead of it.

Key:
[1] = biological target: T1, CSF-1R (Mus musculus, UniProt P09581); assay: [^3H]CPPC autoradiography in i.p. LPS mouse spleen tissues; assay type: binding
T1 sequence (P09581 20-977): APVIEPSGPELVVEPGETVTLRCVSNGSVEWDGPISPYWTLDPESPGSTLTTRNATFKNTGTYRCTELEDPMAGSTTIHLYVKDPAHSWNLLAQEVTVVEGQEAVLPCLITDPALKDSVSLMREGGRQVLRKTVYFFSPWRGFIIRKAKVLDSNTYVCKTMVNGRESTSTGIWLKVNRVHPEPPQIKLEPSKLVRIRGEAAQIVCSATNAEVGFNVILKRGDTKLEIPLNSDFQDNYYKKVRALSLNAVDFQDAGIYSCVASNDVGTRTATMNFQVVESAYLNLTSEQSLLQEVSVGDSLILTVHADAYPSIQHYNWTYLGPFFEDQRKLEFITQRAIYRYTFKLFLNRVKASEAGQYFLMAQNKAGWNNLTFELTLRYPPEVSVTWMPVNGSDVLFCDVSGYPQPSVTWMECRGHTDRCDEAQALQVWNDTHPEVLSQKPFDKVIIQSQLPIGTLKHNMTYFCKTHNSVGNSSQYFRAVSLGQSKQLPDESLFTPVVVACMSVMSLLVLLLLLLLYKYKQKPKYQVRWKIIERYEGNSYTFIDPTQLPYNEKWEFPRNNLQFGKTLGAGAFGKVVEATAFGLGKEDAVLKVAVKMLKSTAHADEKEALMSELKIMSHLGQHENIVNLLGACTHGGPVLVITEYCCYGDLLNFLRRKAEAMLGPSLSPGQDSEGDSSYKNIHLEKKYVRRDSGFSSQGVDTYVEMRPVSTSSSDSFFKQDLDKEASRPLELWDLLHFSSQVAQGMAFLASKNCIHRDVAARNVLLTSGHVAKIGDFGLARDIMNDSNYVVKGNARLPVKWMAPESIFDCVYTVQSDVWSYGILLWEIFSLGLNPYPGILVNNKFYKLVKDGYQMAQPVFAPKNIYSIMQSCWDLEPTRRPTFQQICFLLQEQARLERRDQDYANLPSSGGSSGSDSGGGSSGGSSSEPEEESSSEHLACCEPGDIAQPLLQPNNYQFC

[2] = tested on: Axl; conditions: cited from earlier work
[3] = biological target: vascular endothelial growth factor receptor 2 (Homo sapiens, UniProt P35968); assay: Eurofins DiscoverX SAFETYscan CNS safety panel
[4] = tested on: TrkA; conditions: cited from earlier work
[5] = tested on: Flt-3; conditions: cited from earlier work
[6] = biological target: α4β2 nicotinic acetylcholine receptor (Homo sapiens, UniProt P17787+P43681); assay: Eurofins DiscoverX SAFETYscan CNS safety panel
Chain of α4β2 nicotinic acetylcholine receptor (P43681 29-627 limits assumed): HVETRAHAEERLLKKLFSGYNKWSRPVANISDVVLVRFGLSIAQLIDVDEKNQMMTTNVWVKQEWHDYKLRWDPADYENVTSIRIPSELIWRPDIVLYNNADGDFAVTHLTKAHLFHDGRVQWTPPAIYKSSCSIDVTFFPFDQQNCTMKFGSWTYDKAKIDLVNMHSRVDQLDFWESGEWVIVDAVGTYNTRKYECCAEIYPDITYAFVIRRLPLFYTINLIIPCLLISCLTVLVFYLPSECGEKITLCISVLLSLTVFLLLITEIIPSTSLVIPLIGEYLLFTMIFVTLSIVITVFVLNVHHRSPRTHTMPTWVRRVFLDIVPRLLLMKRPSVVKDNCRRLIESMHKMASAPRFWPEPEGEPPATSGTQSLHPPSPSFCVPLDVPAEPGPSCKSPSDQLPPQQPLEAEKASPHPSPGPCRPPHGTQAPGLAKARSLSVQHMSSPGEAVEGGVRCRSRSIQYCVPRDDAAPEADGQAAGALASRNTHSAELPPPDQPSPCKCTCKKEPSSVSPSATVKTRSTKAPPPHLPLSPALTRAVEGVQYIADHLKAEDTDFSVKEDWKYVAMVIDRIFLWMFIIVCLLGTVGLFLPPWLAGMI
Chain of α4β2 nicotinic acetylcholine receptor (P17787 26-502): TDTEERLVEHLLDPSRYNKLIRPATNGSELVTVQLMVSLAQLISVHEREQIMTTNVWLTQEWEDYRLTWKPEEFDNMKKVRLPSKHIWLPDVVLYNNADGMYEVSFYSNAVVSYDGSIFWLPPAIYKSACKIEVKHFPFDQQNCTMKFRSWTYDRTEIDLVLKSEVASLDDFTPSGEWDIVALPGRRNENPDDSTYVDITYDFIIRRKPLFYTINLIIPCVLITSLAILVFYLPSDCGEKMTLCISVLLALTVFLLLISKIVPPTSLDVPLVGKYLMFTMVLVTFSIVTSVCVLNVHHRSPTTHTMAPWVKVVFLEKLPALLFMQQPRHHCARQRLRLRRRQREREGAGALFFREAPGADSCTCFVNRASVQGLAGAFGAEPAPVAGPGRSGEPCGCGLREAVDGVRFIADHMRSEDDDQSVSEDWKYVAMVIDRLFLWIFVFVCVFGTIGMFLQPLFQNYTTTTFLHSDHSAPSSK

[7] = biological target: insulin receptor (Homo sapiens, UniProt P06213); assay: Eurofins DiscoverX SAFETYscan CNS safety panel
Chain of insulin receptor (P06213 28-1382): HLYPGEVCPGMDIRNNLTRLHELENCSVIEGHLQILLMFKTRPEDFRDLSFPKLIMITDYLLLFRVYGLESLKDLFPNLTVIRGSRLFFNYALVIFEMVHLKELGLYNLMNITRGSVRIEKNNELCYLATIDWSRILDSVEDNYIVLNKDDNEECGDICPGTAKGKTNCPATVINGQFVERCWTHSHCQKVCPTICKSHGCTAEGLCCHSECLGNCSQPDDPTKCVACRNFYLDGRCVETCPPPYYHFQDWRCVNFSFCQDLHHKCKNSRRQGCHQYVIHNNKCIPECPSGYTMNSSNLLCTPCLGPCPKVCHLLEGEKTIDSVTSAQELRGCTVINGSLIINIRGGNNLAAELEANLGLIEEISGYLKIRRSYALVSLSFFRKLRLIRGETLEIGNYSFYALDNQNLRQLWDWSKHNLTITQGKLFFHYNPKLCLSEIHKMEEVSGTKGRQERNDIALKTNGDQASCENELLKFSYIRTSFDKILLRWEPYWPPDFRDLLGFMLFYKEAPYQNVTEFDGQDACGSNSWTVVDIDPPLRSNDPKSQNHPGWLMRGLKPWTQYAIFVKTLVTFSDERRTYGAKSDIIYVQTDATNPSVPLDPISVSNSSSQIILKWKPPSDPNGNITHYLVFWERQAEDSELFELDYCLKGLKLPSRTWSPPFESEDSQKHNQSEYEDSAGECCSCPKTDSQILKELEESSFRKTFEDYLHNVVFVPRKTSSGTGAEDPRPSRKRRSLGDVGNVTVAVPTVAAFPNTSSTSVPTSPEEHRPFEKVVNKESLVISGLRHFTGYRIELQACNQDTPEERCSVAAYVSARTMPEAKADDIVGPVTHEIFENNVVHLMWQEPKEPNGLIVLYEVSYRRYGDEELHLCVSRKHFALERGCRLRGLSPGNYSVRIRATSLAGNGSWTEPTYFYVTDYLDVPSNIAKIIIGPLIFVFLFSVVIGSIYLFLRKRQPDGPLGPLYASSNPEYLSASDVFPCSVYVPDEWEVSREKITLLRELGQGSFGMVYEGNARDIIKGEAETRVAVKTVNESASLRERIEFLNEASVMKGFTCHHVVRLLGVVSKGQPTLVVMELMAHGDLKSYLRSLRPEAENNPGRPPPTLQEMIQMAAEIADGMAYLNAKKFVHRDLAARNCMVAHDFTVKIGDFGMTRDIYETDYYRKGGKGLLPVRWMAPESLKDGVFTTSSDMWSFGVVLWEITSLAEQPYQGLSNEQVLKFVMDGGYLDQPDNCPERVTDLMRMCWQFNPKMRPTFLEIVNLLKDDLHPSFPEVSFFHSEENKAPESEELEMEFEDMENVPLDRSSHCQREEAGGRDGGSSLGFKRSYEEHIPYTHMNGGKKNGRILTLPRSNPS

[8] = biological target: 403 known kinases; assay: scanMAX KINOMEscan profile; assay type: binding; conditions: 10 μM unlabeled CPPC; number of kinases hit of number tested
In short: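 Outsourced scanMAX KINOMEscan competition-binding profile of 403 kinases. Unlabeled test compound was tested at 10 μM, and kinases with off-target binding were identified.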

[9] = biological target: Tyrosine protein kinase LCK (Homo sapiens, UniProt P06239); assay: Eurofins DiscoverX SAFETYscan CNS safety panel
Chain of Tyrosine protein kinase LCK (P06239 whole entry): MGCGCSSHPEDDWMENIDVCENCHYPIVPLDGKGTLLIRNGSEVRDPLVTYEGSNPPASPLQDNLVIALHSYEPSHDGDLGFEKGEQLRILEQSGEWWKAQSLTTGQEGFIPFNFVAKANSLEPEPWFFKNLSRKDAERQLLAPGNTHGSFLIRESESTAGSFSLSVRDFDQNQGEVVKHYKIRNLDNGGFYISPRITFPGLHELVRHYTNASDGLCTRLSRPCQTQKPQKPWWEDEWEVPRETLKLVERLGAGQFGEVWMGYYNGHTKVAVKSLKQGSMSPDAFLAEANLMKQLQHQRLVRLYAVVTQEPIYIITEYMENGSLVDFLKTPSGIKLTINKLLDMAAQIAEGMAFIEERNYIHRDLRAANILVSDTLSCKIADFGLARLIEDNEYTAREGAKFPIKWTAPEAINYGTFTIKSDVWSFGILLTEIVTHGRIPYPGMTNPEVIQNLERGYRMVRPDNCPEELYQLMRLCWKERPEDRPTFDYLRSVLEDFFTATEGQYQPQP

[10] = biological target: NAV 1.5 sodium-gated channel (Homo sapiens, UniProt Q14524); assay: Eurofins DiscoverX SAFETYscan CNS safety panel
Chain of NAV 1.5 sodium-gated channel (Q14524 whole entry): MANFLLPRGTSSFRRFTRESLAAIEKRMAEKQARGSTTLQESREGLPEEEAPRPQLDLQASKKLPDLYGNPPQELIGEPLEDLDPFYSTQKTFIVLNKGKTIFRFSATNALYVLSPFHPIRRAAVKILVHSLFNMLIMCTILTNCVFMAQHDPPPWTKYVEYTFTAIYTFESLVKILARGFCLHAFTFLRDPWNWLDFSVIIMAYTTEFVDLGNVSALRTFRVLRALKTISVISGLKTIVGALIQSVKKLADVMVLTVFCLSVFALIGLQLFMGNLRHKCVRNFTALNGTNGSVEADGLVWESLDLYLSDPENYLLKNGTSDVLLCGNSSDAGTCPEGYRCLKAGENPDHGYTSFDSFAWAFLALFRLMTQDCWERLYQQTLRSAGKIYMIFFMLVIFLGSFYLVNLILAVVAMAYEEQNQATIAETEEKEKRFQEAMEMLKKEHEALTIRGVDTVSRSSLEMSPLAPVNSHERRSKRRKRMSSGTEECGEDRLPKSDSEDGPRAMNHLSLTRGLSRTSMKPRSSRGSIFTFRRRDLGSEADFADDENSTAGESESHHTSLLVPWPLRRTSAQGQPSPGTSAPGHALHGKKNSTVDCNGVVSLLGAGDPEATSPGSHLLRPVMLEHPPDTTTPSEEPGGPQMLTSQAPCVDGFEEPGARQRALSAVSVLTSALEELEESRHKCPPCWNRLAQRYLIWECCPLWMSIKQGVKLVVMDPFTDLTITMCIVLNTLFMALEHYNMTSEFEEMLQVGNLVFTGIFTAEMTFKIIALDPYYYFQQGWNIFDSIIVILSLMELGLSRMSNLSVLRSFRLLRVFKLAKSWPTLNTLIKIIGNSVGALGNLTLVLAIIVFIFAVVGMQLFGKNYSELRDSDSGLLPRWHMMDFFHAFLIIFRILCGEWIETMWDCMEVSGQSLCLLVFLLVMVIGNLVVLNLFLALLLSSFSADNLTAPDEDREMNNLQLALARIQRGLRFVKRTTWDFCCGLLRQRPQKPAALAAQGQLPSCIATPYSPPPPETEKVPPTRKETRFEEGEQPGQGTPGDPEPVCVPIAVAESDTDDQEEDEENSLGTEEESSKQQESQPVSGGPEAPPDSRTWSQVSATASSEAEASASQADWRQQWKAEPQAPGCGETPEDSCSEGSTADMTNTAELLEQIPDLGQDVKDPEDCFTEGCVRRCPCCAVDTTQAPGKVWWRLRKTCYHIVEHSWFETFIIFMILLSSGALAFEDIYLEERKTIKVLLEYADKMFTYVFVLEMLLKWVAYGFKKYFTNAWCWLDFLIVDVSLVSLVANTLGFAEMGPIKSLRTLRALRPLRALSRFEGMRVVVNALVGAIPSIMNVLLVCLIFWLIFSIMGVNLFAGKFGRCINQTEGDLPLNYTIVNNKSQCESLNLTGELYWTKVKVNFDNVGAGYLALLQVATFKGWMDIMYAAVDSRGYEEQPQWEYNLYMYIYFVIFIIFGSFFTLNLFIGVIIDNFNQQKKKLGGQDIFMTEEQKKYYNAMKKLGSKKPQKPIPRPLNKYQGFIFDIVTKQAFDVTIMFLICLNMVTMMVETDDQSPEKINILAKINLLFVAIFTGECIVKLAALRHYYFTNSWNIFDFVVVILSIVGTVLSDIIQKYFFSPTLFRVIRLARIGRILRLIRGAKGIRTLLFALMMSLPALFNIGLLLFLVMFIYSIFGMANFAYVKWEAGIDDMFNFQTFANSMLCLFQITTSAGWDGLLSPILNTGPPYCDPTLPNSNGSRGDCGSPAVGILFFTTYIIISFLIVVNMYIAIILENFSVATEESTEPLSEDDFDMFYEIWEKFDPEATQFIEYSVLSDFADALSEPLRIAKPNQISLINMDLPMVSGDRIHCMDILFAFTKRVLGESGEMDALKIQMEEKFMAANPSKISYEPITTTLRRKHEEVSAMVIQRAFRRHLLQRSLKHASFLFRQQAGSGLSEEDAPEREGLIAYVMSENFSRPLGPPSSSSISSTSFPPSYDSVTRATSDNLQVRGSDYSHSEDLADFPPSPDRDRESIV

[11] = tested on: IRKβ; conditions: cited from earlier work
[12] = tested on: CSF-1R; conditions: [^11C]CPPC autoradiography in AD tissues; cited from earlier work
[13] = biological target: T2, CSF-1R (Rattus norvegicus, UniProt Q00495); assay: [^3H]CPPC autoradiography in intrastriatal LPS rat brain tissues; assay type: binding; conditions: for inhibition of [^3H]CPPC binding: 10 μM competitor
T2 sequence (Q00495 20-978): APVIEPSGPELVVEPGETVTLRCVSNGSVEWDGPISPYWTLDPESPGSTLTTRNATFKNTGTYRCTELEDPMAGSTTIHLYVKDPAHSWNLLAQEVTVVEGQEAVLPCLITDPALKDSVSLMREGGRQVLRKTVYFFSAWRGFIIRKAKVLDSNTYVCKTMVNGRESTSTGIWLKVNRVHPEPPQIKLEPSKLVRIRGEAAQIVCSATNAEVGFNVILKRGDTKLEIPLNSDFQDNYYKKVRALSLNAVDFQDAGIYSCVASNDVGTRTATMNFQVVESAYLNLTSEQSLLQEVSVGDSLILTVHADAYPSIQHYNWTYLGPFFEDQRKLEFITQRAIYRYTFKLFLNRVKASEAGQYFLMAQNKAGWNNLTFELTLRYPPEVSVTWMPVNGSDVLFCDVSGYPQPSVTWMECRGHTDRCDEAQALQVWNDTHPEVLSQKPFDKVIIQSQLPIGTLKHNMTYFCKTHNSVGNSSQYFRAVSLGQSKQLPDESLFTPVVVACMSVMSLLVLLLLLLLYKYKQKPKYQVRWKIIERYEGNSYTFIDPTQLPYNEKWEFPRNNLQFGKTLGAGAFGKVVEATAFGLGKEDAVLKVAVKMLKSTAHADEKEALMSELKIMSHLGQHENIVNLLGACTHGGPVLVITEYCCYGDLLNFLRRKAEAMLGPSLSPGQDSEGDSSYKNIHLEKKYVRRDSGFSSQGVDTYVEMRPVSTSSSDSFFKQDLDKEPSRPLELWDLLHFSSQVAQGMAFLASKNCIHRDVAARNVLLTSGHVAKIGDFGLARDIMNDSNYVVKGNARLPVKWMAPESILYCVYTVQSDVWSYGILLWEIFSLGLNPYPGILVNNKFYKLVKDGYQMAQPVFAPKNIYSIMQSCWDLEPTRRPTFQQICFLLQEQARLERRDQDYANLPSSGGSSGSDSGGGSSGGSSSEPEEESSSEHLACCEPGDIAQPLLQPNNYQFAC

[14] = tested on: Kit; conditions: cited from earlier work
[15] = biological target: T3, serotonin 5-HT3A receptor (Homo sapiens, UniProt P46098); assay: Eurofins DiscoverX SAFETYscan CNS safety panel
T3 sequence (P46098 24-478): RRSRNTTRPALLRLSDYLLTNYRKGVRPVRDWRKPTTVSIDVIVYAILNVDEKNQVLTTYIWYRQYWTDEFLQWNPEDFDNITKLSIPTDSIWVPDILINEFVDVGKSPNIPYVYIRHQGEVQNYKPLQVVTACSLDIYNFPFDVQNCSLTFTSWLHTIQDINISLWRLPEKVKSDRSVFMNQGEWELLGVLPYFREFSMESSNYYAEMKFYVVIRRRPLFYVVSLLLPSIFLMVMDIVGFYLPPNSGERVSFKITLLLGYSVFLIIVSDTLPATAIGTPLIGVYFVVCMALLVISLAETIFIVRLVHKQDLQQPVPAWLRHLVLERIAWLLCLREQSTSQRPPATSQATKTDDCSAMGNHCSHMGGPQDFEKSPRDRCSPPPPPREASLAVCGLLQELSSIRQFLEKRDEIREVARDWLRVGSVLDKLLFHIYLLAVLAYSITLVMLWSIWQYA

[16] = tested on: CSF-1R; conditions: cited from earlier work
[17] = tested on: c-kit; conditions: cited from earlier work
[18] = oral administration; non-human primates; cited from earlier work
[19] = biological target: T1, CSF-1R; assay: [^3H]CPPC autoradiography in GBM mouse model brain tissue; assay type: binding; conditions: mouse GBM brain sections; 18 nM [^3H]CPPC; defined using unlabeled 10 μM CPPC
In short: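 Male-unspecified mice received a unilateral intrastriatal injection of 2.5e6 […] cells. Tumour-bearing mice were selected by MRI on day 10 and killed 9 days later. Brains were fresh-frozen and cut at 10 μm. Sections were incubated with tritiated test compound in 100% FBS for 2 h at room temperature. Non-specific binding used 10 μM unlabeled compound. Sections were washed in 0.5% BSA at 4 °C, then water at 4 °C, exposed to a phosphor screen for 5 days and analysed by ROI.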

[20] = tested on: CSF-1R; assay: No-Wash Assay with [^3H]CPPC in LPS-treated spleen and LPS injected brains; assay type: binding; conditions: LPS-treated spleen, 7-day and 30-day post LPS injected brains
[21] = Storage stability of [^3H]CPPC; assay type: physicochemical; conditions: stored at −20 °C in ethanol; over the first 6 months
In short: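 Tritiated test compound (80 Ci/mmol; 1 mCi/mL stock) was stored in ethanol at −20 °C. Decomposition was measured at 2, 4 and 6 months.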

[22] = tested on: TSPO; assay: No-Wash Assay with [^3H]PBR28 in LPS-treated spleen and LPS injected brains; assay type: binding; conditions: LPS-treated spleen, 7-day and 30-day post LPS injected brains
[23] = biological target: TSPO (Rattus norvegicus, UniProt P16257); assay: [^3H]PBR28 autoradiography in intrastriatal LPS rat brain tissues; assay type: binding
[24] = biological target: T4, TSPO (Mus musculus, UniProt P50637); assay: [^3H]PBR28 autoradiography in GBM mouse model brain tissue; assay type: binding
In short: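 Mice received an intrastriatal injection of 2.5e6 […] cells and were killed 19 days later. Fresh-frozen brain sections were incubated with 3 nM tritiated TSPO radioligand (total binding) and read by phosphor-screen autoradiography. Adjacent sections were immunostained for IBA-1. Tumour was located by anti-luciferase staining.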

[25] = biological target: T4, TSPO; assay: [^3H]PBR28 autoradiography in i.p. LPS mouse spleen tissues; assay type: binding
In short: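 C57bl/6 male mice, 10 weeks old, received LPS 1 mg/kg i.p. in saline for 3 or 4 consecutive days and were killed on day 5 or 6. Spleens were slow-frozen on dry ice and sectioned. Sections were incubated with ascending concentrations of tritiated TSPO radioligand in 100% FBS for 2 h at room temperature, then washed. […] Bmax and Kd came from non-linear regression of phosphor-screen ROI data.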

[26] = ipsilateral hemisphere of 30-day LPS rat brain, [^3H]CPPC 3 nM
[27] = [^3H]CPPC saturation in i.p. LPS mouse spleen
[28] = 7-day post-LPS injection rat brain, [^3H]CPPC 3.5 nM, mean ± sd
[29] = rats sacrificed 30-days post-surgery
[30] = [^3H]PBR28 saturation in i.p. LPS mouse spleen

SMILES: CN1CCN(c2ccc(NC(=O)c3ccc(C#N)o3)c(N3CCCCC3)c2)CC1 [CPPC, 5-cyano-N-(4-(4-methylpiperazin-1-yl)-2-(piperidin-1-yl)phenyl)furan-2-carboxamide]
IC50 [1]: 9.4 nM | hillslope (nH) ([1]; CPPC concentration curve vs [^3H]CPPC in i.p. LPS spleen): 0.46 | inhibition of [^3H]CPPC binding ([1]; i.p. LPS mouse spleen (n = 6), 10 μM competitor, [^3H]CPPC 3 nM): 85% and > 80% | concentration of off-target binding [2]: less than 0.1 μM | IC50 [3]: 74 nM | concentration of off-target binding [4]: less than 0.1 μM | concentration of off-target binding [5]: less than 0.1 μM | IC50 [6]: 4.88 µM | IC50 [7]: 70 nM | kinase targets with off-target binding [8]: 204 of 403 | IC50 [9]: 22 nM | IC50 [10]: 6.51 µM | concentration of off-target binding [11]: less than 0.1 μM | ratio of total baseline binding to the inhibited condition [12]: 1.7–2.7 | displacement of [^3H]CPPC binding ([13]; 10 μM unlabeled CPPC, LPS rodent brain tissue): up to 50% | % inhibition of [^3H]CPPC binding (signal-to-noise) ([13]; 7-day post-LPS rat brain, 10 μM unlabeled CPPC, [^3H]CPPC 3.5 nM): 49.9 ± 2.9% | inhibition of [^3H]CPPC binding [13, 26]: 60% | concentration of off-target binding [14]: less than 0.1 μM | IC50 [15]: 5.86 µM

SMILES: FC(F)(F)c1ccc(CNc2ccc(Cc3c[nH]c4ncc(Cl)cc34)cn2)cn1 [PLX3397, 5-((5-chloro-1H-pyrrolo[2,3-b]pyridin-3-yl)methyl)-N-((6-(trifluoromethyl)pyridin-3-yl)methyl)pyridin-2-amine]
affinity for CSF-1R [16]: 10 nM | affinity for c-kit [17]: 20 nM | inhibition of [^3H]CPPC binding [13, 26]: 15% | presence in cerebrospinal fluid [18]: observed in cerebrospinal fluid, albeit at low concentrations

SMILES: CN1CCN(c2ccc(NC(=O)c3ccc(C#N)o3)c(N3CCCCC3)c2)CC1 [[^3H]CPPC, [^3H] 5-cyano-N-(4-(4-methylpiperazin-1-yl)-2-(piperidin-1-yl)phenyl)furan-2-carboxamide]
Kd [1, 27]: 4.3 nM

Bmax [1, 27]: 1339 fmol/mg tissue | baseline radioligand binding of [^3H]CPPC ([1]; i.p. LPS mouse spleen, [^3H]CPPC 3 nM): 100 nCi/mg | specific signal of [^3H]CPPC [19]: ~ 60% | specific binding under No-Wash Assay conditions [20]: lack of specific binding | rate of decomposition [21]: less than 3% | [^3H]CPPC binding, contralateral hemisphere [13, 28]: 17.9 ± 1.1 nCi/mg | [^3H]CPPC binding, ipsilateral hemisphere [13, 28]: 18.9 ± 1.7 nCi/mg | saturability of [^3H]CPPC binding ([13]; 30-day LPS rat brain sections, radioligand concentration up to 40 nM): failed to saturate | total binding of [^3H]CPPC [13, 26]: 15 nCi/mg
SMILES: [3H]C([3H])([3H])N1CCN(c2ccc(NC(=O)c3ccc(C#N)o3)c(N3CCCCC3)c2)CC1 [[^3H]CPPC, [^3H] 5-cyano-N-(4-(4-methylpiperazin-1-yl)-2-(piperidin-1-yl)phenyl)furan-2-carboxamide]

SMILES: COc1ccccc1CN(C(C)=O)c1cnccc1Oc1ccccc1 [[^3H]PBR28]
specific binding under No-Wash Assay conditions [22]: > 60% | Bmax ([23]; [^3H]PBR28 saturation, ipsilateral hemisphere of 30-day LPS rat brain): 620.7 fmol/mg | [^3H]PBR28 specific binding, contralateral hemisphere ([23]; rats sacrificed 7-days post-surgery): 29.0 ± 3.1 nCi/mg | [^3H]PBR28 specific binding, ipsilateral hemisphere ([23]; rats sacrificed 7-days post-surgery, mean ± sd): 83.5 ± 48.9 nCi/mg | [^3H]PBR28 specific binding, contralateral hemisphere [23, 29]: 14.0 ± 2.36 nCi/mg | [^3H]PBR28 specific binding, ipsilateral hemisphere [23, 29]: 36.2 ± 4.07 nCi/mg | [^3H]PBR28 binding density ([24]; areas of decreased immunostaining for inflammatory cells): 620 MDC/mm^2 | relative target density ([^3H]PBR28 specific signal) ([24]; region of the tumor and immediately proximal areas): 250500 MDC/mm^2 | Bmax [25, 30]: 14771 fmol/mg tissue | Kd [25, 30]: 2.4 nM | specific binding ([25]; defined using unlabeled 10 μM FEPPA, i.p. LPS mouse spleen): 99 ± 0.03%
